Assay results collected from several papers.
Each line is one published result; the experiments were not run side by side.
Target: Activated CDC42 kinase 1 (TNK2, Homo sapiens, UniProt Q07912)

| Structure (SMILES) | assay | conditions | measurement | result |
| --- | --- | --- | --- | --- |
| Cc1cc(NC(=O)c2cccc3cc(-c4cccc5[nH]nc(N)c45)ccc23)ccc1F | enzyme activity, inhibitor | 0.1 µM | activity vs control | 107% |
| CC(C)(C)c1nc(-c2cccc(NS(=O)(=O)c3c(F)cccc3F)c2F)c(-c2ccnc(N)n2)s1 | enzyme activity, inhibitor, radiometric | 1 µM | remaining activity | 29% |
| CCCOc1ccc([C@H]2[C@H](C(=O)O)[C@@H](c3ccc4c(c3)OCO4)CN2CC(=O)Nc2c(CC)cccc2CC)cc1 | cell-free assay, competition with immobilised ligand | 1 µM | remaining binding | 100% |
| CNC(=O)c1ccccc1Nc1cc(Nc2ccc(N3CCOCC3)cc2OC)ncc1C(F)(F)F | enzyme activity, inhibitor | 1 µM | inhibition | > 50% |
| CCN(CC)c1ccc(C2=NNC(=O)CC2C)cc1[N+](=O)[O-] (stereo not drawn) | enzyme activity, inhibitor | 10 µM | remaining activity | 94% |
| O=C(Nc1cnn(-c2csc(C(=O)NC3COC3)c2)c1)Nc1c(F)cccc1Cl | enzyme activity, inhibitor | 5 µM | remaining activity | 94.6% |
| O=C1NC(=O)c2cc(Nc3ccc(F)cc3)c(Nc3ccc(F)cc3)cc21 | cell-free assay | 0.5 µM | remaining signal | 93.2% |
| Cc1ccc(NC(=O)c2ccc(C)c(C(F)(F)F)c2)cc1C#Cc1nn(C2CCC(O)CC2)c2ncnc(N)c12 (stereo not drawn) | cell-free assay | 10 µM | remaining signal | 4% |
| O=C1Nc2ccc(Cl)cc2C1=Cc1cc(Cl)c(O)c(Cl)c1 | cell-free assay | 0.5 µM | remaining signal | 32.4% |
| COc1ccc2cc(OCC3(C(=O)O)CN(C(=O)c4ccc(F)cc4)C3)ccc2c1 | cell-free assay, competition with immobilised ligand | 1 µM | remaining binding | 100% |
| CC(C)(O)[C@H]1CC[C@H](Nc2ccc3ncc(-c4cccc(C(F)(F)F)c4)n3n2)CC1 | enzyme activity, inhibitor | 1 µM | remaining activity | 5.31% |
| CO[C@@H](C)c1c(Nc2ccc([C@H](N(C)C(=O)C3CCS(=O)(=O)CC3)C(F)(F)F)cc2)cnc2cc(Cl)nn12 | cell-free assay, competition with immobilised ligand | 1 µM | remaining binding | 100% |
| CCCCNc1ncc2c(-c3ccc(F)cc3)nn(C[C@H]3CC[C@H](N)CC3)c2n1 | target engagement in cells, inhibitor, chemoproteomics | 20 mM | inhibition | 71.4% |
| CC/C(=N\NC(=O)NCc1cccc(O)c1)c1ccc(O)c(C)c1O | enzyme activity, inhibitor | 0.1 µM | inhibition | -0.3% |
| O=C(N1CCS(=O)(=O)CC1)N1C[C@H](c2ccc(OC(F)(F)F)cc2)C[C@H](c2nc(C3CC3)no2)C1 | cell-free assay, competition with immobilised ligand | 1 µM | remaining binding | 97% |
| COc1cc2nccc(Oc3ccc(NC(=O)c4c5n(n(-c6ccc(F)cc6)c4=O)CCCC5)cc3)c2cc1OC | enzyme activity, inhibitor | 0.1 µM | inhibition | 6% |
| CC(=O)N1CCC(c2ccc(C(=O)NC(=N)N)cc2C(F)(F)F)CC1 | cell-free assay, competition with immobilised ligand | 1 µM | remaining binding | 100% |
| COc1cccc2c(NCc3ccccc3)nc(-n3c(N)nc4ccccc43)nc12 | target engagement in cells, inhibitor, chemoproteomics | 20 mM | inhibition | 18.9% |
